ChEMBL document CHEMBL1124898, “Novel agents effective against solid tumors: the diarylsulfonylureas. Synthesis, activities, and analysis of quantitative structure-activity relationships” (J Med Chem, 1990)
≈ marks a conversion by molar mass, not a printed value.

How the values were obtained:
CCRF-CEM = assay: Concentration required to inhibit growth of CCRF-CEM cells in culture for 72 hr to 50% of control growth; format: functional, cell-based; settings: Homo sapiens
[1] = Antitumor activity in vivo against the 6C3HED lymphosarcoma, dosed for 8 days at 300 mg/kg; settings: Mus musculus, 192 h
[2] = Antitumor activity in vivo against the 6C3HED lymphosarcoma dosed for 8 days at 150 mg/kg; settings: Mus musculus, 192 h
Rattus norvegicus [3] = assay: Hypoglycemic activity expressed as (Maximum reduction in blood glucose in mg/dL relative to predosing glucose level)/(time in hours at which maximum reduction occurred); format: functional
Procedure, shortened: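 Fed male Sprague-Dawley rats (175–200 g), four per compound, received a single oral gavage dose of 200 mg/kg suspended in 5% acacia. Tail blood was sampled before dosing and at 1, 2, 3 and 5 h, and glucose was measured by glucose oxidase/peroxidase colorimetry. Each rat served as its own control. Value = maximum fall from predose glucose (mg/dL) divided by the hour at which that maximum occurred.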

[4] = Antitumor activity in vivo against the 6C3HED lymphosarcoma dosed for 10 days at 150 mg/kg; format: functional; settings: Mus musculus, 192 h, in the assay text read “dosed for 8 days” for “dosed for 10 days”
Procedure, shortened: (§1)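 Tumor fragments (about 1–2 mm) implanted sc via trochar into a subaxillary site of syngeneic mice (C3H, C57BL/6, Balb/C or DBA/2) or Holtz rats. Groups were 7–10 randomized animals. Compound was suspended in 2.5% Emulphor in 0.9% saline and given orally by gavage or ip, usually from the day after implantation. Tumor volume versus untreated controls was measured one day after the final dose and reported as % inhibition. Scoring bands: +++ 95–100%, ++ 80–94%.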

[5] = Antitumor activity in vivo against the 6C3HED lymphosarcoma dosed for 8 days at 100 mg/kg; settings: Mus musculus, 192 h
6C3HED [6] = assay: Antitumor activity in vivo expressed as percent of inhibition in 6C3HED-lymphosarcoma tumor cell line; format: functional, Mus musculus; procedure, shortened: as §1
B16 [7] = assay: Antitumor activity in vivo expressed as percent of inhibition in B-16-melanoma […] cell line; format: functional, Mus musculus; procedure, shortened: as §1
Colon 26 [8] = assay: Antitumor activity in vivo expressed as percent of inhibition in C-26-colon carcinoma cell line; format: functional, Mus musculus; procedure, shortened: as §1
CA-755 [9] = assay: Antitumor activity in vivo expressed as percent of inhibition in CA-755-mammary adenocarcinoma tumor cell line; format: functional, Mus musculus; procedure, shortened: as §1
C3H [10] = assay: Antitumor activity in vivo expressed as percent of inhibition in C3H-mammary adenocarcinoma cell line; format: functional, Mus musculus; procedure, shortened: as §1
L1210 = assay: Antitumor activity in vivo and the activity was determined as percent increase in life span determined against L1210V-lymphocytic leukemia tumor cell lines; format: functional, Mus musculus
Procedure, shortened: (§2)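 The ascites tumor inoculum of 1 × 10^6 cells was given ip to DBA/2 mice, and treatment started the next day. Compound was suspended in 2.5% Emulphor in 0.9% saline. Groups had 7–10 animals. %ILS = (MDD treated − MDD control)/MDD control × 100. Deaths before the control median day of death were counted as toxic. Values are optimal from at least two experiments.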

[11] = test system: Lewis lung carcinoma cell line; assay: Antitumor activity in vivo expressed as percent of inhibition in Lewis-lung carcinoma cell line; format: functional, Mus musculus; procedure, shortened: as §1
P388 [12] = assay: Antitumor activity in vivo and the activity was determined as percent increase in life span determined against P388-lymphocytic leukemia tumor cell lines; format: functional, Mus musculus; procedure, shortened: as §2
Rattus norvegicus [13] = assay: Antitumor activity in vivo expressed as percent of inhibition in Yoshida-sarcoma (rat) cell line; format: functional; procedure, shortened: as §1
X5563 [14] = assay: Antitumor activity in vivo expressed as percent of inhibition in X5563-plasma cell myeloma cell line; format: functional, Mus musculus; procedure, shortened: as §1
P1534J = assay: Antitumor activity in vivo expressed as percent of inhibition in P1534J-lymphatic leukemia cell line; format: functional, Mus musculus
M-5 (Mus musculus) [15] = assay: Antitumor activity in vivo expressed as percent of inhibition in M-5-ovarian carcinoma cell line
6C3HED [16] = assay: Antitumor activity in vivo expressed as percent of inhibition in 6C3HED-lymphosarcoma tumor cell line; 95-100% inhibition; format: functional, Mus musculus; procedure, shortened: as §1
B16 [17] = assay: Antitumor activity in vivo expressed as percent of inhibition in B-16-melanoma (solid) cell line; format: functional, Mus musculus; procedure, shortened: as §1
Colon 26 [18] = assay: Antitumor activity in vivo expressed as percent of inhibition in C-26-colon carcinoma cell line; 95-100% inhibition; format: functional, Mus musculus; procedure, shortened: as §1
CA-755 [19] = assay: Antitumor activity in vivo expressed as percent of inhibition in CA-755-mammary adenocarcinoma tumor cell line; 95-100% inhibition; format: functional, Mus musculus; procedure, shortened: as §1
M109 = assay: Antitumor activity in vivo expressed as percent of inhibition in Madison-lung carcinoma cell line; 80-94% inhibition; format: functional, Mus musculus; procedure, shortened: as §1
P388 [20] = assay: Antitumor activity in vivo and the activity was determined as percent increase in life span determined against P388-lymphocytic leukemia tumor cell lines; 50-99 %; format: functional, Mus musculus; procedure, shortened: as §2
X5563 [21] = assay: Antitumor activity in vivo expressed as percent of inhibition in X5563-plasma cell myeloma cell line; 60-79 % inhibition; format: functional, Mus musculus; procedure, shortened: as §1
C3H [22] = assay: Antitumor activity in vivo expressed as percent of inhibition in C3H-mammary adenocarcinoma cell line; 95-100% inhibition; format: functional, Mus musculus; procedure, shortened: as §1
M-5 (Mus musculus) [23] = assay: Antitumor activity in vivo expressed as percent of inhibition in M-5-ovarian carcinoma cell line; 95-100% inhibition

Row | SMILES | IC50 (CCRF-CEM) | inhibition in vivo at 300 mg/kg [1] | also measured
1 | O=C(Nc1ccc(Cl)cc1)NS(=O)(=O)c1ccc2c(c1)CCO2 | 16.1 µg/mL (≈ 45.6 µM) | 94% | –
2 | O=C(Nc1ccc(Cl)c(Cl)c1)NS(=O)(=O)c1ccccc1 | 1.5 µg/mL (≈ 4.35 µM) | – | inhibition in vivo at 150 mg/kg [2]: 100%
3 | CC(=O)c1ccc(S(=O)(=O)NC(=O)Nc2ccc(Cl)cc2)cc1 | 16.9 µg/mL (≈ 47.9 µM) | 55% | –
4 | Cc1ccc(S(=O)(=O)NC(=O)Nc2ccccn2)cc1 | > 20 µg/mL | 2% | –
5 | Cc1ccc(S(=O)(=O)NC(=O)Nc2cc(Cl)c(Cl)cc2C)cc1 | 16 µg/mL (≈ 42.9 µM) | 15% | –
6 | O=C(Nc1ccc(Cl)cc1)NS(=O)(=O)c1ccccc1 | 3.8 µg/mL (≈ 12.2 µM) | – | inhibition in vivo at 150 mg/kg [2]: 100%
7 | O=C(Nc1ccc(Cl)cc1)NS(=O)(=O)c1ccc2ccccc2c1 | 11.2 µg/mL (≈ 31 µM) | 100% | Ratio (Rattus norvegicus [3]): 0
8 | O=C(Nc1ccc(Cl)cc1)NS(=O)(=O)c1ccc(Cl)c(Cl)c1 | 14.2 µg/mL (≈ 37.4 µM) | – | inhibition in vivo at 150 mg/kg [2]: 100%
9 | Cc1ccc(S(=O)(=O)NC(=O)Nc2ccc3ccccc3c2)cc1 | 28 µg/mL (≈ 82.3 µM) | 5% | –
10 | Cc1ccc(S(=O)(=O)NC(=O)Nc2cccc3ccccc23)cc1 | > 20 µg/mL | 0% | –
11 | Cc1cccc(S(=O)(=O)NC(=O)Nc2ccc(Cl)cc2)c1 | 4.3 µg/mL (≈ 13.2 µM) | – | inhibition in vivo at 150 mg/kg [2]: 100%
12 | COc1ccc(NC(=O)NS(=O)(=O)c2ccc(OC)cc2)cc1 | 15.3 µg/mL (≈ 45.5 µM) | 16% | –
13 | Cc1ccc(S(=O)(=O)NC(=O)Nc2ccc(Cl)c([N+](=O)[O-])c2)cc1 | 15.8 µg/mL (≈ 42.7 µM) | 30% | –
14 | Cc1ccc(S(=O)(=O)NC(=O)Nc2ccc(I)cc2)cc1 | 19.6 µg/mL (≈ 47.1 µM) | – | inhibition in vivo at 150 mg/kg [4]: 76%
15 | Cc1ccc(S(=O)(=O)NC(=O)Nc2ccc(Oc3ccccc3)cc2)cc1 | > 20 µg/mL | 0% | –
16 | O=C(Nc1ccc(Cl)cc1)NS(=O)(=O)c1ccc(F)cc1 | 6.3 µg/mL (≈ 19.2 µM) | – | inhibition in vivo at 150 mg/kg [4]: 79%
17 | O=C(Nc1ccc(Cl)cc1)NS(=O)(=O)c1ccc(Cl)cc1 | 19.3 µg/mL (≈ 55.9 µM) | – | inhibition in vivo at 100 mg/kg [5]: 100%
18 | O=C(Nc1ccc(C(F)(F)F)cc1)NS(=O)(=O)c1ccc(Cl)cc1 | 5.8 µg/mL (≈ 15.3 µM) | – | inhibition in vivo at 150 mg/kg [4]: 94%; Ratio (Rattus norvegicus [3]): 0
19 | Cc1ccc(S(=O)(=O)NC(=O)Nc2ccc(Cl)c(Cl)c2)cc1 | 5.8 µg/mL (≈ 16.1 µM) | 100% | –
20 | O=C(Nc1ccc(Cl)cc1)NS(=O)(=O)c1cccnc1 | 7.1 µg/mL (≈ 22.8 µM) | 3% | –
21 | O=C(Nc1ccc(C(F)(F)F)cc1)NS(=O)(=O)c1ccccc1 | 6 µg/mL (≈ 17.4 µM) | – | inhibition in vivo at 150 mg/kg [4]: 81%
22 | COc1ccc(S(=O)(=O)NC(=O)Nc2ccc(Cl)cc2)cc1 | 12.6 µg/mL (≈ 37 µM) | – | inhibition in vivo at 150 mg/kg [2]: 100%
23 | Cc1ccc(S(=O)(=O)NC(=O)NC2CCCCC2)cc1 [GLYCYCLAMIDE] | > 20 µg/mL | 56% | –
24 | Cc1ccc(S(=O)(=O)NC(=O)Nc2ccc(Cl)cc2)cc1 [LY-181984] | 8.9 µg/mL (≈ 27.4 µM) | 100% | Inhibition (6C3HED [6]): 100%; Inhibition (B16 [7]): 79%; Inhibition (Colon 26 [8]): 94%; Inhibition (CA-755 [9]): 100%; Inhibition (C3H [10]): 94%; Increase in life-span (L1210): <50%; Inhibition [11]: <60%; Increase in life-span (P388 [12]): <50%; Inhibition (Rattus norvegicus [13]): 79%; Inhibition (X5563 [14]): 94%; Inhibition (P1534J): 100%; Inhibition (M-5 (Mus musculus) [15]): 100%
25 | O=C(Nc1ccc(Cl)cc1)NS(=O)(=O)c1ccc2c(c1)CCC2 [SULOFENUR] | 11.2 µg/mL (≈ 31.9 µM) | 100% | Inhibition (6C3HED [16]): 100%; Inhibition (B16 [17]): <60%; Inhibition (Colon 26 [18]): 100%; Inhibition (CA-755 [19]): 100%; Inhibition [11]: <60%; Inhibition (M109): 94%; Increase in life-span (P388 [20]): 99%; Ratio (Rattus norvegicus [3]): 0; Inhibition (X5563 [21]): 79%; Inhibition (C3H [22]): 100%; Inhibition (M-5 (Mus musculus) [23]): 100%
